Activity and inhibition data for one compound are collected here from ChEMBL document CHEMBL5038571, “Design and Synthesis of EZH2-Based PROTACs to Degrade the PRC2 Complex for Targeting the Noncatalytic Activity of EZH2” (J Med Chem, 2021).

In assay [1] the target is T1, Protein cereblon/Histone-lysine N-methyltransferase EZH2 (Homo sapiens) (UniProt Q15910+Q96SW2). As to the kind of experiment: PROTAC activity at CRBN E3 ligase/EZH2 in PRC2 complex in human LNCaP cells assessed as induction of EZH2 degradation by measuring reduction in EZH2 protein level at 1 uM incubated for 48 hrs by Western blot analysis. In kind it is cell-based. A digest of the protocol: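 Cancer cell lines exposed to 1 μM compound for 48 h. Lysates immunoblotted (SDS-PAGE, nitrocellulose, 5% milk block, primary antibody overnight at 4 °C) for EZH2, SUZ12, EED, RbAp48 and H3K27me3. Bands quantified by densitometry and normalized to GAPDH.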

Assay [2] relates to MDA-MB-468. Briefly: Downregulation of TACC3 mRNA expression in human MDA-MB-468 cells at 10 uM incubated for 48 hrs by qRT-PCR analysis. In kind it is functional, cell-based. In a few lines: (§1)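 Cells treated 48 h. Total RNA extracted with Trizol, reverse-transcribed, and SYBR RT-qPCR run: 95 °C 30 s, then 40 cycles of 95 °C 6 s and 60 °C 20 s. mRNA normalized to the DMSO-treated group. Mean SD of three independent experiments, t-test versus DMSO.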

The target of assay [3] is T1, Protein cereblon/Histone-lysine N-methyltransferase EZH2 (Homo sapiens). Briefly: PROTAC activity at CRBN E3 ligase/EZH2 in PRC2 complex in human WSUDLCL2 cells assessed as downregulation of RbAp48 expression at 1 uM pretreated with GSK126 for 4 hrs followed by compound addition and measured after 48 hrs by Western blot analysis. The assay is classed as cell-based. A digest of the protocol: (§2)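 WSU-DLCL-2 cells pretreated 4 h with the named inhibitor, then compound added and incubated a further 48 h. EZH2, SUZ12, EED and RbAp48 measured by western blot (nitrocellulose transfer, skim-milk block, primary antibody overnight at 4 °C, chemiluminescent detection).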

Assay [4] deals with WSUDLCL2. As to the kind of experiment: Effect on Histone H3 methylation in human WSUDLCL2 cells assessed as reduction in H3K4me3 levels at upto 10 uM incubated for 48 hrs by Western blot analysis. In kind it is functional, cell-based. Particulars: dose microM <=10, time 48.0 hrs. A digest of the protocol: (§3)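 Lysates run on SDS-PAGE and transferred to nitrocellulose. Membranes blocked with 5% skim milk for 2 h, primary antibody applied overnight at 4 °C, then secondary antibody and chemiluminescent detection of histone H3 methylation marks.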

Assay [5] concerns WSUDLCL2. Briefly: Inhibition of PRC2 in human WSUDLCL2 cells assessed as suppression H3K27 trimethylation incubated for 48 hrs by Western blot analysis. In kind it is cell-based. In a few lines: as §3
The target in assay [6] is T1, Protein cereblon/Histone-lysine N-methyltransferase EZH2 (Homo sapiens). Briefly: PROTAC activity at CRBN E3 ligase/EZH2 in PRC2 complex in human WSUDLCL2 cells assessed as downregulation of EZH2 expression at 1 uM pretreated with lenalidomide for 4 hrs followed by compound addition and measured after 48 hrs by Western blot analysis. The assay is classed as cell-based. In a few lines:
as §2

Assay [7] shares this target. As to the kind of experiment: PROTAC activity at CRBN E3 ligase/EZH2 in PRC2 complex in human WSUDLCL2 cells assessed as downregulation of EED expression at 1 uM pretreated with EPZ6438 for 4 hrs followed by compound addition and measured after 48 hrs by Western blot analysis. The assay is classed as cell-based. In a few lines: as §2
The test system of assay [8] is NCI-H1299. As to the kind of experiment: Downregulation of ARL6IP mRNA expression in human NCI-H1299 cells at 10 uM incubated for 48 hrs by qRT-PCR analysis. The assay is classed as functional, cell-based. In a few lines:
as §1

The target of assay [9] is T1, Protein cereblon/Histone-lysine N-methyltransferase EZH2 (Homo sapiens). Briefly: PROTAC activity at CRBN E3 ligase/EZH2 in PRC2 complex in human WSUDLCL2 cells assessed as induction of EZH2 degradation at 10 uM incubated for 48 hrs by Western blot analysis. The assay is classed as cell-based.
The target is the same in assay [10]. As to the kind of experiment: PROTAC activity at CRBN E3 ligase/EZH2 in PRC2 complex in human WSUDLCL2 cells assessed as induction of SUZ12 degradation by measuring reduction in SUZ12 protein level at 1 uM measured after 48 to 72 hrs by Western blot analysis. The note with it: time 48-72 hrs. The assay is classed as cell-based.
The target is the same in assay [11]. As to the kind of experiment: PROTAC activity at CRBN E3 ligase/EZH2 in PRC2 complex in human LNCaP cells assessed as reduction in H3K27me3 level at 1 uM incubated for 48 hrs by Western blot analysis. The assay is classed as cell-based. A digest of the protocol: (§4)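 Cells cultured in DMEM or RPMI 1640 with 10% FBS and 1% penicillin-streptomycin, 37 °C, 5% CO2; exposed to 1 μM compound for 48 h. Lysates run on SDS-PAGE and transferred to nitrocellulose. Blocked 2 h in 5% skim milk, primary antibody overnight at 4 °C, then secondary antibody. Chemiluminescent detection of PRC2 subunits and H3K27me3.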

In assay [12] the test system is NCI-H1299. Briefly: Downregulation of […] mRNA expression in human NCI-H1299 cells at 10 uM incubated for 48 hrs by qRT-PCR analysis. The assay is classed as functional, cell-based. A digest of the protocol:
as §1

Assay [13] deals with T1, Protein cereblon/Histone-lysine N-methyltransferase EZH2 (Homo sapiens). As to the kind of experiment: PROTAC activity at CRBN E3 ligase/EZH2 in PRC2 complex in human WSUDLCL2 cells assessed as downregulation of EED expression at 1 uM pretreated with lenalidomide for 4 hrs followed by compound addition and measured after 48 hrs by Western blot analysis. The assay is classed as cell-based. A digest of the protocol:
as §2

The test system of assay [14] is NCI-H1299. Briefly: Downregulation of CENPK mRNA expression in human NCI-H1299 cells at 10 uM incubated for 48 hrs by qRT-PCR analysis. In kind it is functional, cell-based. In a few lines: as §1
The target of assay [15] is T1, Protein cereblon/Histone-lysine N-methyltransferase EZH2 (Homo sapiens). As to the kind of experiment: PROTAC activity at CRBN E3 ligase/EZH2 in PRC2 complex in human WSUDLCL2 cells assessed as downregulation of SUZ12 expression at 1 uM pretreated with MG-132 for 4 hrs followed by compound addition and measured after 48 hrs by Western blot analysis. In kind it is cell-based. A digest of the protocol:
as §2

Assay [16] shares this target. Briefly: PROTAC activity at CRBN E3 ligase/EZH2 in PRC2 complex in human SK-OV-3 cells assessed as induction of EZH2 degradation by measuring reduction in EZH2 protein level at 1 uM incubated for 48 hrs by Western blot analysis. In kind it is cell-based. A digest of the protocol:
as §4

In assay [17] the test system is MDA-MB-468. As to the kind of experiment: Downregulation of CENPK mRNA expression in human MDA-MB-468 cells at 10 uM incubated for 48 hrs by qRT-PCR analysis. In kind it is functional, cell-based. In a few lines: as §1
Assay [18] deals with T1, Protein cereblon/Histone-lysine N-methyltransferase EZH2 (Homo sapiens). As to the kind of experiment: PROTAC activity at CRBN E3 ligase/EZH2 in PRC2 complex in human WSUDLCL2 cells assessed as induction of RbAp48 degradation at 1 uM incubated for 48 hrs by Western blot analysis relative to control. In kind it is cell-based. In a few lines: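 WSU-DLCL-2 cells treated 48 h (1 μM for the single-concentration screen), lysed; SDS-PAGE, nitrocellulose transfer, 5% milk block, primary antibody 4 °C overnight, chemiluminescence. Bands quantified by densitometry, normalized to GAPDH, expressed relative to DMSO-treated cells; mean ± SD of three independent experiments, t-test.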

Assay [19] concerns A549. As to the kind of experiment: Upregulation of CDKN2A mRNA expression in human A549 cells at 5 uM incubated for 48 hrs by qRT-PCR analysis. In kind it is functional, cell-based. A digest of the protocol: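 A549 cells treated 48 h. Trizol RNA extraction, reverse transcription, SYBR qPCR (95 °C 30 s; 40 cycles of 95 °C 6 s, 60 °C 20 s). mRNA normalized to DMSO-treated cells; mean ± SD of three independent experiments.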

In assay [20] the test system is A549. Briefly: Antiproliferative activity against human A549 cells harboring SWI/SNF mutant assessed as inhibition of cell growth at 10 uM treated for 9 days by optical microscopic analysis. The note with it: time 9.0 day. The assay is classed as functional, cell-based. A digest of the protocol: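 Cells seeded at 5 × 10³ per well, grown 24 h, then exposed to compound at 10 μM for 9 days with medium refreshed. Cells were photographed and counted on days 1, 3, 5, 7 and 9. For lines 1-2, EZH2-targeting or control shRNA was induced in the cells. Mean SD of three independent experiments; t-test against control.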

Molecules are shown by their SMILES. Calls of active or inactive are those of the source. The rule behind the calls is not given here.

T1 sequence (Q15910 whole entry, looked up): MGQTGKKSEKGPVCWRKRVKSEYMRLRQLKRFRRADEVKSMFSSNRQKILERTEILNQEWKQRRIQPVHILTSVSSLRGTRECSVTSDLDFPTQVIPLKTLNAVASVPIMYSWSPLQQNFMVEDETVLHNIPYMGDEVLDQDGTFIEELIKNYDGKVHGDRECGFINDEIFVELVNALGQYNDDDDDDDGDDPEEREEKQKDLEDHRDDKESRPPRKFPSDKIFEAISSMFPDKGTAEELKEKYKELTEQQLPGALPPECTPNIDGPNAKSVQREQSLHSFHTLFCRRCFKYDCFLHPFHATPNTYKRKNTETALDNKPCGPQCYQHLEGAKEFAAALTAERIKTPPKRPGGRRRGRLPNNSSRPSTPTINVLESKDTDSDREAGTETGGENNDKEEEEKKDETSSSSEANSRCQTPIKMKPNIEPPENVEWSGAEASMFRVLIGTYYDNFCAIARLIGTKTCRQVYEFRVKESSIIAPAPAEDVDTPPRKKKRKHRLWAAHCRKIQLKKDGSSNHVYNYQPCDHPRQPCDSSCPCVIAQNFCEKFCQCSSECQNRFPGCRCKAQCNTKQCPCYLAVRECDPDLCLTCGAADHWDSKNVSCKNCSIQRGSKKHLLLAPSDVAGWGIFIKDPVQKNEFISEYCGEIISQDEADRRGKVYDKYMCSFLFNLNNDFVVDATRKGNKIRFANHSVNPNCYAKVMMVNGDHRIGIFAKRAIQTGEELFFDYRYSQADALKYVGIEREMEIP
T1 sequence (Q96SW2 whole entry, looked up): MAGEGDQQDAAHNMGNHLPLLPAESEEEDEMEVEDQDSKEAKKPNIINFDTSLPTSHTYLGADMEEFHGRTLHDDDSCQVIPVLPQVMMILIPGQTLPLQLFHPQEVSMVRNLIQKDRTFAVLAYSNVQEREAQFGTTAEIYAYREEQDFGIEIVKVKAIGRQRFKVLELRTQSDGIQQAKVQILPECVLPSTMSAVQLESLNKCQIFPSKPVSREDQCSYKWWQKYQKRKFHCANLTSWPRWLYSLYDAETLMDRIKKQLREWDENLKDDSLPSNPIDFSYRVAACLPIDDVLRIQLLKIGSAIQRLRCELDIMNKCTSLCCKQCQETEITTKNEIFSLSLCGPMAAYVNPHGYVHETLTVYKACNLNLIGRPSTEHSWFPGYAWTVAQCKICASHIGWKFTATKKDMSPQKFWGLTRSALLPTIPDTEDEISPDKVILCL

As to `CCN(c1cc(-c2ccc(CN3CCN(CCCCCCCOc4cccc5c4C(=O)N(C4CCC(=O)NC4=O)C5=O)CC3)cc2)cc(C(=O)NCc2c(C)cc(C)[nH]c2=O)c1C)C1CCOCC1` (stereo not given), the outcome (in assay [1]; in the assay on MDA-MB-468 [2]; in the assay on NCI-H1299 [8]; in [10]; in [11]; in the assay with NCI-H1299 [12]) was Active. The outcome (with NCI-H1299 [14]; in [16]; in the assay with MDA-MB-468 [17]; with A549 [19]; with A549 [20]) was Active. In addition, the outcome (in assay [3]; with WSUDLCL2 [4]; in assay [6]; in assay [7]; in [9]; in assay [13]) was inactive. Also, the result in assay [15] was inactive. Also, the inhibition entry with WSUDLCL2 [5] is “Dose-Dependent Effect”. In addition, the Activity in [18] came out at 74%.
